Consider 53 compounds from ChEMBL document CHEMBL1811838, “Antimalarial activity of natural and synthetic prodiginines” (J Med Chem, 2011).

Data set [1] concerns Plasmodium falciparum. The data set can be described thus: Antimalarial activity Plasmodium falciparum D6 after 72 hrs by SYBR Green I based fluorescence assay. The class given is functional, organism-based. The conditions noted are these: D6, 72 h. The essentials: (§1)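 P. falciparum (D6 pansensitive; Dd2 MDR) cultured under standard conditions and grown 72 h with varying compound concentrations, chloroquine positive control or no drug, each condition in quadruplicate. Growth measured by SYBR Green I fluorescence with minor modifications; IC50 = concentration inhibiting growth by 50%.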

Data set [2] relates to Plasmodium falciparum. Put plainly: Antimalarial activity multidrug-resistant Plasmodium falciparum Dd2 after 72 hrs by SYBR Green I based fluorescence assay. The class given is functional, organism-based. The conditions noted are these: Dd2, 72 h. A digest of the protocol:
as §1

Data set [3] in a line: Toxicity in C57BL/6J mouse splenic lymphocytes after 72 hrs by Alamar blue Assay. The class given is cell-based. Particulars: splenic lymphocyte. A digest of the protocol: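 Splenic lymphocytes from C57BL/6J mice washed, then stimulated with 1 μg/mL concanavalin A in RPMI/10% FBS with 50 μM β-mercaptoethanol. Seeded at 2 × 10^5 cells/well with serially diluted compound for 72 h at 37 °C, 5% CO2. Resazurin added (final 10 μM) for another 24 h; fluorescence read at ex 560/em 590 nm.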

Turning to `COC1=CC(c2ccc[nH]2)=N/C1=C\c1[nH]c(C)cc1C`, the 50% inhibitory concentration (IC50) is 8900 nM in the data set on Plasmodium falciparum [1], 8130 nM in the data set with Plasmodium falciparum [2] and under 125 nM in data set [3].
Taken in the same sequence, the figures for `CCCCCCCCCCCCCCCCc1cc[nH]c1/C=C1\N=C(c2ccc[nH]2)C=C1OC` were over 25000 nM, over 25000 nM and 3630 nM.
Taken in the same sequence, the figures for `COC1=CC(c2ccc[nH]2)=N/C1=C\c1[nH]ccc1Cc1ccc(Br)cc1` were 90 nM, 108 nM and under 125 nM.
Taken in the same sequence, the figures for `COC1=CC(c2ccc[nH]2)=N/C1=C\c1[nH]c(Cc2ccc(Br)cc2)cc1Cc1ccc(Br)cc1` were 14 nM, 11 nM and under 125 nM.
Turning to `COC1=CC(c2ccc[nH]2)=N/C1=C\c1[nH]ccc1Cc1ccc(OC)cc1`, the IC50 is 170 nM in the data set with Plasmodium falciparum [1], 156 nM in the data set on Plasmodium falciparum [2] and under 125 nM in data set [3].
Taken in the same sequence, the figures for `CCCCCCc1cc(CCC)c(/C=C2\N=C(c3ccc[nH]3)C=C2OC)[nH]1` were 4.5 nM, 4 nM and under 125 nM.
Regarding `CCCCCCc1cc(Cc2ccc(Br)cc2)c(/C=C2\N=C(c3ccc[nH]3)C=C2OC)[nH]1`, the half-inhibitory concentration (IC50) in the data set with Plasmodium falciparum [2] was 2.8 nM; in data set [3], under 125 nM.
For the compound `COC1=CC(c2ccc[nH]2)=N/C1=C\c1[nH]c(Cc2ccccc2Cl)cc1Cc1ccccc1Cl`, the concentration for half-maximal inhibition (IC50) in the data set with Plasmodium falciparum [1] was 3.6 nM; with Plasmodium falciparum [2] it was 4.9 nM; in data set [3], under 125 nM.
The like results for `COC1=CC(c2cccs2)=N/C1=C\c1[nH]c(C)cc1C` were, in that order, over 25000 nM, over 25000 nM and 3530 nM.
Taken in the same sequence, the figures for `COC1=CC(c2ccc[nH]2)=N/C1=C\c1[nH]c(Cc2cccc(F)c2)cc1Cc1cccc(F)c1` were 5.1 nM, 6.7 nM and under 125 nM.
Taken in the same sequence, the figures for `COC1=CC(c2ccco2)=N/C1=C\c1[nH]c(C)cc1C` were over 25000 nM, over 25000 nM and 3890 nM.
For `COC1=CC(c2ccc[nH]2)=N/C1=C\c1[nH]c(Cc2ccc(Cl)cc2Cl)cc1Cc1ccc(Cl)cc1Cl`, the values for the IC50 (with Plasmodium falciparum [1]; with Plasmodium falciparum [2]; in data set [3]) were 12.6 nM, 11 nM and under 125 nM, respectively.
Take `COC1=CC(c2ccc[nH]2)=N/C1=C\c1[nH]c(Cc2ccc(F)cc2)cc1Cc1ccc(Cl)cc1`: the 50% inhibitory concentration (IC50) was 6.1 nM with Plasmodium falciparum [2] and under 125 nM in data set [3].
For the compound `CCCCCCCCCCCC1=N/C(=C\c2[nH]c(-c3ccccc3)cc2OC)C=C1`, the IC50 in the data set on Plasmodium falciparum [1] came to 10500 nM; in the data set with Plasmodium falciparum [2] it was 15800 nM; in data set [3], 3580 nM.
In the case of `COC1=CC(c2ccc[nH]2)=N/C1=C\c1[nH]ccc1Cc1ccccc1`, the IC50 with Plasmodium falciparum [2] was 86 nM; in data set [3] it was under 125 nM.
`CCCCCCCCCCCC1=N/C(=C\c2[nH]c(-c3cc4ccccc4[nH]3)cc2OC)C=C1`: the IC50 in the data set on Plasmodium falciparum [1] amounted to 4060 nM; in the data set on Plasmodium falciparum [2] it was 6150 nM; in data set [3], 3410 nM.
The like results for `COC1=CC(c2ccc[nH]2)=N/C1=C\c1[nH]c(CCC2CCCCC2)cc1CCC1CCCCC1` were, in that order, 5.3 nM, 3.5 nM and under 125 nM.
The like results for `COC1=CC(c2ccccc2)=N/C1=C\c1[nH]c(C)cc1C` were, in that order, 19400 nM, 13600 nM and 7950 nM.
The like results for `CCCCCCCc1cc(Cc2ccc(Cl)cc2)c(/C=C2\N=C(c3ccc[nH]3)C=C2OC)[nH]1` were, in that order, 2.8 nM, 2.2 nM and under 125 nM.
For the compound `COC1=CC(c2ccc[nH]2)=N/C1=C\c1ccc(CCCCCCCCCCCN)[nH]1`, the IC50 in the data set with Plasmodium falciparum [1] is 1700 nM.
Take `CCCCCCCCCCCc1ccc(/C=C2\N=C(c3cccs3)C=C2OC)[nH]1`: the values for the IC50 (in the data set with Plasmodium falciparum [1]; in the data set with Plasmodium falciparum [2]; in data set [3]) were 5940 nM, 7770 nM and 2120 nM, respectively.
The like results for `COC1=CC(c2cc3ccccc3[nH]2)=N/C1=C\c1[nH]c(C)cc1C` [OBATOCLAX] were, in that order, 4250 nM, 4950 nM and under 125 nM.
In the data set with Plasmodium falciparum [1], `CCCCCCCCCCCC1=N/C(=C\c2[nH]c(-c3ccc[nH]3)cc2OC)C=C1` [UNDECYLPRODIGININE] came in with an IC50 of 7.7 nM.
For the compound `CCCCCCCCCCc1cc[nH]c1/C=C1\N=C(c2ccc[nH]2)C=C1OC`, the 50% inhibitory concentration (IC50) was 8 nM in the data set with Plasmodium falciparum [1], 10 nM in the data set with Plasmodium falciparum [2] and under 125 nM in data set [3].
Taken in the same sequence, the figures for `CCCCCCCCc1cc(CCCCCC)[nH]c1/C=C1\N=C(c2ccc[nH]2)C=C1OC` were 4.9 nM, 2 nM and under 125 nM.
Consider `COC1=CC(c2ccc[nH]2)=N/C1=C\c1[nH]c(Cc2ccc(Br)cc2)cc1Cc1ccc(Cl)cc1`, for which the IC50 is 8.3 nM with Plasmodium falciparum [1], 7.7 nM in the data set on Plasmodium falciparum [2] and under 125 nM in data set [3].
Regarding `CCCCCCCCCCCc1ccc(/C=C2\N=C(c3ccco3)C=C2OC)[nH]1`, the values for the IC50 (in the data set on Plasmodium falciparum [1]; with Plasmodium falciparum [2]; in data set [3]) were 2920 nM, 3810 nM and 980 nM, respectively.
`CCCCC1CCCCCCc2cc1c(/C=C1\N=C(c3ccc[nH]3)C=C1OC)[nH]2` (stereo not drawn) [STREPTORUBIN B] showed an IC50 in the data set with Plasmodium falciparum [1] of 7.8 nM. That is a single-digit nanomolar value.
As for `CCc1cc(Cc2ccc(Cl)cc2)c(/C=C2\N=C(c3ccc[nH]3)C=C2OC)[nH]1`, the 50% inhibitory concentration (IC50) is 6.2 nM in the data set on Plasmodium falciparum [2] and under 125 nM in data set [3].
With `CCCCCCCc1cc(CCCCCC)c(/C=C2\N=C(c3ccc[nH]3)C=C2OC)[nH]1`, the concentration for half-maximal inhibition (IC50) was 2.1 nM in the data set with Plasmodium falciparum [1], 1.2 nM in the data set on Plasmodium falciparum [2] and under 125 nM in data set [3].
Taken in the same sequence, the figures for `CCCCCCCCCCCCCCCCc1ccc(/C=C2\N=C(c3ccc[nH]3)C=C2OC)[nH]1` were 300 nM, 400 nM and under 125 nM.
Taken in the same sequence, the figures for `COC1=CC(c2ccc[nH]2)=N/C1=C\c1[nH]c(Cc2ccc(Cl)cc2)cc1CCC1CCCCC1` were 3.9 nM, 2.9 nM and 1010 nM.
In data set [3], `CCN(CC)CCCC(C)Nc1ccnc2cc(Cl)ccc12` (stereo not drawn) [CHLOROQUINE] gave a half-inhibitory concentration (IC50) of 16000 nM.
For the compound `CCCc1ccc(/C=C2\N=C(c3ccc[nH]3)C=C2OC)[nH]1`, in the data set on Plasmodium falciparum [1], the half-maximal inhibitory concentration (IC50) stood at 2300 nM.
For the compound `CCCCCCc1cc(CCCCCC)c(/C=C2\N=C(c3ccc[nH]3)C=C2OC)[nH]1`, the 50% inhibitory concentration (IC50) in the data set on Plasmodium falciparum [1] was 1.7 nM; in the data set on Plasmodium falciparum [2], 1.1 nM; in data set [3], under 125 nM.
Taken in the same sequence, the figures for `CCCCc1cc[nH]c1/C=C1\N=C(c2ccc[nH]2)C=C1OC` were 80 nM, 18 nM and under 125 nM.
`CCCCCCCCc1ccc(/C=C2\N=C(c3ccc[nH]3)C=C2OC)[nH]1`: the figures for the IC50 (in the data set on Plasmodium falciparum [1]; in the data set with Plasmodium falciparum [2]; in data set [3]) were 80 nM, 130 nM and under 125 nM, respectively.
Taken in the same sequence, the figures for `CCCCCCc1ccc(/C=C2\N=C(c3ccc[nH]3)C=C2OC)[nH]1` were 375 nM, 450 nM and under 125 nM.
Taken in the same sequence, the figures for `CCCCc1ccc(/C=C2\N=C(c3ccc[nH]3)C=C2OC)[nH]1` were 1780 nM, 1590 nM and under 125 nM.
Take `COC1=CC(c2ccc[nH]2)=N/C1=C\c1[nH]c(Cc2ccc(F)cc2)cc1Cc1ccc(F)cc1`: the IC50 with Plasmodium falciparum [1] was 5.6 nM; in the data set on Plasmodium falciparum [2], 5.7 nM; in data set [3], under 125 nM.
Taken in the same sequence, the figures for `CCCCCCCCc1cc(CCCCCCC)[nH]c1/C=C1\N=C(c2ccc[nH]2)C=C1OC` were 6.2 nM, 2.9 nM and 3910 nM.
With `CCCCCCc1cc(Cc2ccc(F)cc2)c(/C=C2\N=C(c3ccc[nH]3)C=C2OC)[nH]1`, the IC50 with Plasmodium falciparum [2] turned out to be 0.9 nM; in data set [3], 1460 nM.
As for `CCCCCCCCc1cc[nH]c1/C=C1\N=C(c2ccc[nH]2)C=C1OC`, the IC50 in the data set on Plasmodium falciparum [1] is 4.6 nM; with Plasmodium falciparum [2], 1.8 nM; in data set [3], under 125 nM.
In turn, `CCCCCC1=C/C(=C/c2[nH]c(-c3ccc[nH]3)cc2OC)N=C1C` [PRODIGIOSIN] yielded a half-inhibitory concentration (IC50) in the data set with Plasmodium falciparum [1] of 8 nM. This lies in the single-digit nanomolar range.
On to `CCCCCCCCc1cc(Cc2ccc(F)cc2)c(/C=C2\N=C(c3ccc[nH]3)C=C2OC)[nH]1`, for which the IC50 with Plasmodium falciparum [1] is 1.3 nM; in the data set on Plasmodium falciparum [2], 1.2 nM; in data set [3], under 125 nM.
The like results for `COC1=CC(c2ccc[nH]2)=N/C1=C\c1[nH]c(Cc2c(F)cccc2F)cc1Cc1c(F)cccc1F` were, in that order, 14.7 nM, 18.3 nM and under 125 nM.
Consider `CCCCCCCCc1cc(Cc2ccc(Br)cc2)c(/C=C2\N=C(c3ccc[nH]3)C=C2OC)[nH]1`, for which the IC50 with Plasmodium falciparum [1] is 4 nM; in the data set with Plasmodium falciparum [2] it was 2.9 nM; in data set [3] it was under 125 nM.
Regarding `COC1=CC(c2ccc[nH]2)=N/C1=C\c1[nH]ccc1Cc1ccc2ccccc2c1`, inhibition in the data set on Plasmodium falciparum [1] was half-maximal at 56 nM (IC50).
On the same count and under the same terms, next, `COC(=O)CCCc1cc[nH]c1/C=C1\N=C(c2ccc[nH]2)C=C1OC`: 4500 nM.
For `COC1=CC(c2ccc[nH]2)=N/C1=C\c1[nH]c(Cc2ccc(Br)cc2)cc1Cc1ccc(F)cc1`, the figures for the IC50 (in the data set on Plasmodium falciparum [1]; with Plasmodium falciparum [2]; in data set [3]) were 5.7 nM, 5.1 nM and under 125 nM, respectively.
The like results for `CCCCCCc1cc[nH]c1/C=C1\N=C(c2ccc[nH]2)C=C1OC` were, in that order, 28 nM, 7 nM and under 125 nM.
Taken in the same sequence, the figures for `COC1=CC(c2ccc[nH]2)=N/C1=C\c1[nH]ccc1CC(C)C` were 460 nM, 230 nM and under 125 nM.
The like results for `CCCCCCCCc1cc(CCCCCCCC)c(/C=C2\N=C(c3ccc[nH]3)C=C2OC)[nH]1` were, in that order, 92 nM, 129 nM and 31200 nM.
